KCNQ1 inh = human KCNQ1 channel inhibition; P51787; actives 1.3% (n = 310,000); AID 2642; B-score at 10 µM; CHO-K1 KCNQ1, FluxOR thallium flux fluorescence; stronger effect = higher value;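 active means compounds whose thallium flux B-score, printed positive for inhibition, exceeds three library SD while starting fluorescence stays within three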;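 further: channel opened by potassium depolarization with thallium stimulus after 20 min compound exposure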
KCNQ1 act = potentiates or activates the human KCNQ1 potassium channel | P51787 | CHO-K1 KCNQ1, thallium flux FluxOR fluorescence; stronger effect = higher value | B-score at 10 µM | actives 0.35% (n = 310,000) | AID 2648;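 active means fluorescence ratio B-score, a plate-corrected score, at least three library SD, with initial intensity B-score within 5 SD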
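Assay system: CHO-K1 cells stably expressing KCNQ1. Medium: assay buffer for compound exposure, DMSO matched across wells. Timing: 37 °C overnight plating, 90-min dark dye load, 20-min compound pretreatment. Signal: kinetic FluxOR fluorescence, 10 s baseline plus 110 s post-stimulus.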
hERG protect = compounds protecting human hERG from proarrhythmic drug block | Q12809 | CHO-hERG, FluxOR thallium flux, dofetilide IC70 present | activation (rescue from dofetilide block), less the hit threshold, % at 10 µM | actives 0.51% (n = 310,000) | AID 1511;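 active means activation above the mean of controls blocked by dofetilide plus 5 SD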;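 further: thallium influx through hERG after potassium depolarization seen as dye fluorescence rise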
Kir21 block = inhibitors of mouse Kir2.1 inward-rectifier potassium channel. AID 1672. HEK293-Kir2.1, FluxOR thallium flux fluorescence; stronger effect = lower value. B-score at 10 µM. P35561. actives 0.85% (n = 310,000);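 active means fluorescence ratio B-score at or below minus 3 SD of library scores, with starting-brightness B-score within 2 SD, cut at about -4.2 in these data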;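 further: channel flux triggered by added potassium and thallium sulfate stimulus; B-score of peak minus minimum fluorescence over baseline after thallium stimulus; more negative B-score means stronger Kir2.1 block with less thallium influx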
KCNK9 block = inhibitors of human KCNK9 two-pore domain potassium channel | HEK293 KCNK9, FluxOR thallium flux fluorescence; stronger effect = lower value | B-score at 10 µM | actives 1.2% (n = 310,000) | AID 488922;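 active means ratio B-score over 3 SD below the library mean, with starting fluorescence within 5 SD of its mean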;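 further: negative B-score means less thallium flux so channel inhibition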
KCNK3 inh = human KCNK3 channel inhibition, primary screen; actives 0.84% (n = 340,000); O14649; B-score at 10 µM; CHO-KCNK3 thallium flux, FluxOR fluorescence; stronger effect = lower value;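 active means B-score under library mean minus 4 SD, starting fluorescence ratio at most library mean plus 5 SD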;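 further: more negative B-score means stronger inhibition of thallium flux through KCNK3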
KCNQ1 inh valid = reconfirmed blocker of the human KCNQ1 potassium channel; shares compounds with KCNQ1 inh; KCNQ1 cell line, FluxOR thallium flux fluorescence; inhibition, % at 10 µM; actives 93% (n = 1,600);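 active means primary screen active, with duplicate mean exceeding buffer control mean plus 3 SD of buffer wells, cut at about 28% in these data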;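 further: 0% = buffer control ratio and 100% = XE991 inhibitor control ratio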
CHO KCNQ1 ctr = KCNQ1 inhibitor counter-screen hit in parental CHO cells; shares compounds with KCNQ1 inh; parental CHO-K1, FluxOR thallium flux fluorescence ratio; stronger effect = lower value; zero means no signal rise above baseline; fluorescence ratio (Tl flux) at 10 µM; actives 21% (n = 1,600); AID 588366;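 active means mean of duplicate thallium-flux fluorescence ratios in parental host cells more than 5 SD below the buffer control mean, cut at about 0.38 in these data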;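 further: ratio is peak minus minimum fluorescence divided by baseline fluorescence; actives read low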
KCNQ1 ephys val = human KCNQ1 inhibition validated by electrophysiology; actives 20% (n = 490); shares compounds with KCNQ1 inh; KCNQ1-CHO cells, automated patch clamp current; AID 624120; calls only at 10 µM;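 active means KCNQ1 current drop exceeding 3 SD of negative control wells, seen in both duplicate runs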;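 further: steady state current during a 2 s step from -80 to +40 mV; negative values mean current inhibition and positive values mean potentiation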
KCNQ2 inh = rat KCNQ2 inhibition in KCNQ1 inhibitor specificity screen | shares compounds with KCNQ1 inh | KCNQ2 cells, FluxOR thallium flux fluorescence | inhibition, % at 10 µM | actives 71% (n = 1,600) | AID 651746;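 active means mean percent inhibition of the KCNQ2 thallium signal more than 5 SD above the buffer-only control wells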;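 further: KCNQ2 expressed in CHO cells; 0% = buffer control wells and 100% = XE-991 inhibitor control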
Target sequence (O88943 whole entry, looked up): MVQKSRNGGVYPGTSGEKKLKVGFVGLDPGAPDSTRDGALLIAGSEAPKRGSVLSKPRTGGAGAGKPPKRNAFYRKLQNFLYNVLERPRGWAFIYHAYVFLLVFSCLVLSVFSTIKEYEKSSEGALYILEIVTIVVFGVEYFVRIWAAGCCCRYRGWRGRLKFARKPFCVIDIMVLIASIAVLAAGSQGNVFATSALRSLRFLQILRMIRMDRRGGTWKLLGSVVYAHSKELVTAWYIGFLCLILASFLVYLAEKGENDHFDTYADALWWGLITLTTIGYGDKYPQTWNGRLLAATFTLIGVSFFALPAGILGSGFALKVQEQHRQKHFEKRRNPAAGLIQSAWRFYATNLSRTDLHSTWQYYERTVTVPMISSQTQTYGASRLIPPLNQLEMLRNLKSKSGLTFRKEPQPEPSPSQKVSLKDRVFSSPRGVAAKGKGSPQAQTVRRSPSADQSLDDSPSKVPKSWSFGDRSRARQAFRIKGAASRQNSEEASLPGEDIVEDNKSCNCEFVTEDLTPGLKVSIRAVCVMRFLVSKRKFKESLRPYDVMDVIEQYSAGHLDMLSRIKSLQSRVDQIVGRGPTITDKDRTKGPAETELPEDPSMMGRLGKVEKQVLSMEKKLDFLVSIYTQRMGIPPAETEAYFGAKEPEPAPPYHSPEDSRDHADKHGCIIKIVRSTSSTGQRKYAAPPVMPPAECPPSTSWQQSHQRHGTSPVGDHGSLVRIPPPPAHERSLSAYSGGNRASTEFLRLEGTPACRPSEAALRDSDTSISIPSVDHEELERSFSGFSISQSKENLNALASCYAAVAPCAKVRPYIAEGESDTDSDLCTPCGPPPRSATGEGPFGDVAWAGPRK
KCNQ1-KCNE1 inh = KCNQ1 inhibitor that also blocks human KCNQ1/KCNE1 channel; shares compounds with KCNQ1 inh; KCNQ1/KCNE1 cells, FluxOR thallium flux fluorescence; inhibition, % at 10 µM; actives 77% (n = 1,600); AID 652147;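 active means mean percent inhibition of duplicate wells above the buffer-only control mean plus 3 SD of those controls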;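 further: 0% = buffer only wells and 100% = XE-991 inhibitor control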
Active calls of the source: *; i = inactive; nt = no result shown; + = active, no number. Sampled rows, rich in hits. Any-hit rate of the full collection: about 3.8%.

SMILES | KCNQ1 inh | KCNQ1 act | hERG protect | Kir21 block | KCNK9 block | KCNK3 inh | KCNQ1 inh valid | CHO KCNQ1 ctr | KCNQ2 inh | KCNQ1-KCNE1 inh | others
Cc1ccc(N=Nc2c(N)[nH]n3c(=O)c4c(nc23)CCCC4)cc1 | i | i | -3.9 | 1.98 | i | nt | nt | nt | nt | nt
O=C(CN(c1ccc(Cl)c(Cl)c1)S(=O)(=O)c1ccccc1)N1CCc2ccccc2C1 | 6* | i | -6.3 | -1.8 | i | i | 56.5* | 0.339* | 119.0%* | 95.5%*
O=c1cc(CN2CCN(C/C=C/c3ccccc3)CC2)c2cc(O)c(-c3ccccc3)cc2o1 | i | i | -10.2 | 0.91 | i | i | nt | nt | nt | nt
Cc1ccc(OCCCCn2cnc3ccccc32)c(C)c1 | 9* | i | -11.0 | -1.14 | i | i | 115.5* | 0.512 | 74.0%* | 81.5%* | KCNQ1 ephys val=i
Cc1ccccc1NC(=S)N1CCN(c2ccccc2Cl)CC1 | i | i | -8.5 | 1.35 | i | i | nt | nt | nt | nt
CCN(CC)c1nc2ccccc2n(Cc2cccc(OC)c2)c1=O | 6* | i | -5.8 | 0.05 | i | i | 109.0* | 0.402 | 99.3%* | 170.0%* | KCNQ1 ephys val=i
COC(=O)CSC1=NS(=O)(=O)c2ccccc21 | 8* | i | -31.0 | -5.81* | i | i | 100.5* | 0.377* | 97.7%* | 141.0%*
O=C(COC(=O)c1ccc(F)cc1F)Nc1cc(S(=O)(=O)N2CCOCC2)ccc1Cl | nt | nt | nt | nt | nt | i | nt | nt | nt | nt
O=C(CSc1nccc(=O)[nH]1)NC1CCCCCCC1 | nt | nt | nt | nt | nt | i | nt | nt | nt | nt
C=CCNc1ncnc2c1[nH]c1ccc(Cl)cc12 | 7* | i | -9.1 | -0.5 | i | i | 83.5* | 0.523 | i | i
CCCc1nn(-c2ccccc2)c2c1C(c1cccs1)C(C#N)=C(N)O2 (stereo not drawn) | 7* | i | -4.2 | 0.35 | i | i | 0.0 | 0.412 | i | i
Cc1sc2nc(C3CC3)nc(SCC(=O)N3CCCc4ccccc43)c2c1C | i | i | -7.1 | -1.22 | i | nt | nt | nt | nt | nt
Cc1[nH]nc2c1C(c1ccsc1)C1=C(CC(C)(C)CC1=O)N2 (stereo not drawn) | i | i | -4.8 | 0.5 | i | i | nt | nt | nt | nt
CCn1c(-c2cc(-c3cccc(OC)c3)nc3ccccc23)n[nH]c1=S | 6* | i | -12.4 | 0.91 | i | i | 80.5* | 0.472 | i | 95.0%*
CC1CCCCN1C(=O)COC(=O)c1cccc(NS(=O)(=O)c2ccccc2)c1 (stereo not drawn) | i | i | -6.8 | 1.27 | i | i | nt | nt | nt | nt
CCOC(=O)CC(=O)CSc1nc2c(sc(=S)n2-c2ccccc2)c(=O)[nH]1 | i | i | -9.8 | 0.88 | i | i | nt | nt | nt | nt
CCOc1ccccc1NC(=O)c1cccc(NC(=O)C(C)C)c1 | i | i | -16.8 | -0.62 | i | i | nt | nt | nt | nt
Cn1cc(Cl)c(C(=O)N/N=C/c2ccc3c4c(cccc24)CC3)n1 | i | i | -3.7 | 0.2 | i | i | nt | nt | nt | nt
NC(=S)Nc1ccc(Cl)c(Cl)c1 | i | i | -9.6 | 1.9 | i | i | nt | nt | nt | nt
Cc1occc1-c1nnc(SCC(=O)N2CCOCC2)n1CCc1ccccc1 | 6* | i | -3.6 | 1.79 | i | i | 36.5* | 0.534 | i | 45.0%*
COc1ccccc1-c1ccc(SCc2cccc(C)c2)nn1 | 11* | i | -24.8 | -2.25 | i | i | 0.0 | 0.488 | 60.0%* | i
COc1cccc(C(=O)Nc2ccc(Cl)c(C(F)(F)F)c2)c1 | 9* | i | -14.7 | -0.06 | i | i | 136.0* | 0.373* | 130.0%* | 78.0%*
CCc1oc2ccccc2c1C(=O)c1cc(Br)c(O)c(Br)c1 | 9* | i | -28.5 | -1.16 | i | i | 77.0* | 0.495 | i | 43.0%*
COC(=O)c1cncc(C)c1 | i | i | -5.4 | -1.53 | i | i | nt | nt | nt | nt
Cc1nc2cc(NCc3ccccc3O)ccc2n1Cc1ccccc1 | 8* | i | -6.0 | 0.07 | i | i | 49.5* | 0.451 | i | 43.0%*
SMILES | KCNQ1 inh | KCNQ1 act | hERG protect | Kir21 block | KCNK9 block | KCNK3 inh | KCNQ1 inh valid | CHO KCNQ1 ctr | KCNQ2 inh | KCNQ1-KCNE1 inh | others
O=S(=O)(NCc1csc(-c2cccs2)n1)c1cccs1 | i | i | -10.6 | -2.28 | i | i | nt | nt | nt | nt
Cc1nn2c(NCCN3CCOCC3)c3c(nc2c1-c1ccccc1)CCCC3 | 7* | i | -20.1 | -1.34 | i | i | 57.5* | 0.466 | 81.7%* | 73.0%*
Cc1cc(C)c(CSc2ncc(-c3ccc([N+](=O)[O-])cc3)[nH]2)c(C)c1 | 16* | i | -8.9 | 1.7 | i | i | 140.0* | 0.426 | 92.7%* | 184.5%* | KCNQ1 ephys val=i
CN(C)CCCn1c(N)c(S(=O)(=O)c2ccccc2)c2nc3ccccc3nc21 | i | i | -16.8 | 0.35 | i | i | nt | nt | nt | nt
Cc1ccc(S(=O)(=O)NC(C)C(c2cccs2)N2CCN(C)CC2)cc1 (stereo not drawn) | i | i | -0.7 | -1.32 | i | i | nt | nt | nt | nt
Cn1c(=O)c(N)c2c3c(c(Br)ccc31)C(=O)c1ccccc1-2 | 21* | i | -33.7 | -11.4 | i | i | + | 0.0285* | i | i
CC(C)(C)c1ccccc1OCCOCCN1CCCCCC1 | i | i | -17.9 | 0.27 | i | i | nt | nt | nt | nt

High-throughput results from PubChem.
